From ChEMBL document CHEMBL2069171, “Novel monobactams utilizing a siderophore uptake mechanism for the treatment of gram-negative infections” (Bioorg Med Chem Lett, 2012) come the findings set out here.

Each structure is given as a SMILES string. Converted amounts (≈) assume the structure as drawn.

Series [1] deals with Pseudomonas aeruginosa. The series can be described thus: Antibacterial activity against penicillin-resistant, quinolone-sensitive Pseudomonas aeruginosa 1091-05. It is filed as functional.
Series [2] deals with Pseudomonas aeruginosa. The series can be described thus: Antibacterial activity against beta-lactam- and quinolone-resistant Pseudomonas aeruginosa 1042-06. It is filed as functional.
A short description of series [3]: Aqueous stability of the compound at pH 6. The following applies: buffer. Format: physicochemical.
In series [4] the test system is Klebsiella pneumoniae. The series can be described thus: Antibacterial activity against Klebsiella pneumoniae. It is filed as functional. The gist of the method:
(§1)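 MICs determined against an organism panel of drug-susceptible strains and recent MDR clinical isolates. For selected analogs, MIC90 was taken from broader panels as the concentration inhibiting visible growth of 90 percent of strains.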

Series [5] has as its system Pseudomonas aeruginosa. The series can be described thus: Antibacterial activity against Pseudomonas aeruginosa. Format: functional. In a few lines: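 MICs for P. aeruginosa were determined on a drug-susceptible strain, 1091-05 (penicillin-resistant, quinolone-sensitive clinical strain), and a recent MDR clinical isolate, 1042-06. For selected analogs, MIC90 was taken from broader strain panels as the concentration inhibiting visible growth of 90 percent of strains.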

The test system of series [6] is Escherichia coli. The series can be described thus: Antibacterial activity against Escherichia coli. Format: functional. The gist of the method:
as §1

Series [7] is described as follows: Fraction unbound in rat plasma. Format: ADME, cell-free.
Series [8] has as its system Acinetobacter baumannii. Description: Antibacterial activity against Acinetobacter baumannii. Format: functional. The gist of the method:
as §1

The nature of series [9]: Fraction unbound in human plasma. It is filed as ADME, cell-free.
Series [10] can be described thus: Total clearance in rat at 1 mg/kg, iv. It is filed as ADME, organism-based. More on the design: dose 1 mg/kg, route intravenous. The following applies: in vivo.
The subject of series [11] is Rattus norvegicus. The series can be described thus: Unbound clearance in rat at 1 mg/kg, iv. As to conditions: in vivo. It is filed as ADME, organism-based. On the set-up: dose 1 mg/kg, route intravenous.
Series [12] is described as follows: Total clearance in mouse plasma relative to protein binding and blood flow. It is filed as ADME, organism-based.
The subject of series [13] is Pseudomonas aeruginosa. The series can be described thus: Antibacterial activity against penicillin-resistant, quinolone-sensitive Pseudomonas aeruginosa 1091-05 infected in mouse model of pneumonia assessed as reduction of lung colony forming unit counts. It is filed as functional. The gist of the method:
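Murine pneumonia model infected with P. aeruginosa 1091-05. ED50, in mg/kg/dose, derived from reductions in lung CFU counts over the course of the study.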

A short description of series [14]: Fraction unbound in mouse plasma. Format: ADME, cell-free.
The nature of series [15]: Clearance in mouse. Format: ADME, organism-based. As to conditions: in vivo.

As to `CC(C)(O/N=C(\C(=O)N[C@@H]1C(=O)N(S(=O)(=O)O)[C@@H]1COC(=O)c1ccnc(-c2cc(=O)c(O)c[nH]2)n1)c1csc(N)n1)C(=O)O` (stereo in doubt), the values for the MIC in [1] and in [2] were 8 µg/mL (≈ 12 µM) and 32 µg/mL (≈ 48 µM), respectively.
Regarding `C[C@H]1[C@H](NC(=O)/C(=N\OC(C)(C)C(=O)O)c2csc(N)n2)C(=O)N1C(=O)NS(=O)(=O)n1nc(-c2cc(=O)c(O)c[nH]2)n(C[C@@H](O)CO)c1=O` (stereo in doubt), the Stability entry in series [3] was “Stable”.
Regarding `Nc1nc(/C(=N/OCC(=O)O)C(=O)N[C@@H]2C(=O)N(S(=O)(=O)O)[C@@H]2COC(=O)CNC(=O)c2ccc(O)c(O)c2)cs1` (stereo in doubt), the minimum inhibitory concentration (MIC) in series [1] came out at 0.5 µg/mL (≈ 0.811 µM); in [2], 32 µg/mL (≈ 51.9 µM).
For the compound `CC(C)(O/N=C(\C(=O)N[C@@H]1C(=O)N(S(=O)(=O)O)[C@@H]1COC(=O)CNC(=O)c1ccc(O)c(O)c1)c1csc(N)n1)C(=O)O` (stereo in doubt), the figures for the MIC in series [1] and in series [2] were 1 µg/mL (≈ 1.55 µM) and 16 µg/mL (≈ 24.8 µM), respectively.
On the same counts, the results for `CC(C)(O/N=C(\C(=O)N[C@@H]1C(=O)N(S(=O)(=O)O)[C@@H]1COC(=O)c1cc(-c2cc(=O)c(O)c[nH]2)no1)c1csc(N)n1)C(=O)O` (stereo in doubt) are 4 µg/mL (≈ 6.1 µM) and 4 µg/mL (≈ 6.1 µM).
Regarding `CC(C)(O/N=C(\C(=O)N[C@@H]1C(=O)N(S(=O)(=O)O)[C@@H]1COC(=O)c1cc(-c2cc(=O)c(O)cn2O)no1)c1csc(N)n1)C(=O)O` (stereo in doubt), the MIC in [1] and in [2] was 0.25 µg/mL (≈ 0.372 µM) each time. Besides, the MIC90 is 2 µg/mL (≈ 2.98 µM) in [4], 1 µg/mL (≈ 1.49 µM) in series [5], 0.125 µg/mL (≈ 0.186 µM) in [6] and > 64 µg/mL in series [8]. For the same compound, the fraction unbound amounted to 0.24 in series [7] and 0.32 in [9]. Also, the clearance in [10] was 34.7 mL/min/kg. The CL free in series [11] was 144.6 mL/min/kg.
For the compound `CC(C)(O/N=C(\C(=O)N[C@@H]1C(=O)N(S(=O)(=O)O)[C@@H]1COC(=O)CNC(=O)c1cc(=O)c(O)c[nH]1)c1csc(N)n1)C(=O)O` (stereo in doubt), the MIC is 1 µg/mL (≈ 1.55 µM) in series [1] and 32 µg/mL (≈ 49.6 µM) in series [2].
For `C[C@@H](O)[C@H]1C(=O)N2C(C(=O)O)=C(S[C@@H]3CN[C@H](C(=O)N(C)C)C3)[C@H](C)[C@H]12` [MEROPENEM], in series [1], the MIC is 0.5 µg/mL (≈ 1.3 µM). Moreover, the MIC90 in series [4] is 32 µg/mL (≈ 83.4 µM); in series [5], > 64 µg/mL; in series [6], 0.06 µg/mL (≈ 0.156 µM); in series [8], 64 µg/mL (≈ 167 µM).
As for `CC1(C)[C@H](NC(=O)/C(=N\OCc2cc(=O)c(O)cn2O)c2csc(N)n2)C(=O)N1OS(=O)(=O)O` (stereo in doubt), the values for the MIC in series [1] and in series [2] were 1 µg/mL (≈ 1.93 µM) and 8 µg/mL (≈ 15.4 µM), respectively. In addition, the MIC90 in [4] was > 64 µg/mL; in series [5] it was 4 µg/mL (≈ 7.71 µM); in [6], 16 µg/mL (≈ 30.9 µM); in [8] it was 64 µg/mL (≈ 123 µM).
For `CC(C)(O/N=C(\C(=O)N[C@H]1CN(C(=O)NS(=O)(=O)n2nc(-c3cc(=O)c(O)c[nH]3)n(C[C@@H](O)CO)c2=O)C1=O)c1csc(N)n1)C(=O)O` (stereo in doubt), the MIC in series [2] was 0.5 µg/mL (≈ 0.7 µM).
Turning to `CC(C)(O/N=C(\C(=O)N[C@@H]1C(=O)N(S(=O)(=O)O)[C@@H]1CNC(=O)c1cc(-c2cc(=O)c(O)cn2O)no1)c1csc(N)n1)C(=O)O` (stereo in doubt), the minimum inhibitory concentration (MIC) in [1] and in [2] was 0.125 µg/mL (≈ 0.186 µM) in each case. For the same compound, the MIC90 in [4] was 16 µg/mL (≈ 23.9 µM); in [5], 0.25 µg/mL (≈ 0.373 µM); in series [6] it was 1 µg/mL (≈ 1.49 µM); in series [8], > 64 µg/mL. Moreover, the clearance in series [12] is 87 mL/min/kg; in series [15] it was 34.7 mL/min/kg; in series [10], 8.1 mL/min/kg. The fraction unbound in series [7] came to 0.33; in series [9], 0.46; in series [14] it was 0.65. For the same compound, the ED50 in series [13] was determined as 73.6 mg/kg. In addition, the CL free in [11] came out at 24.5 mL/min/kg.
For the compound `CC(C)(O/N=C(\C(=O)N[C@@H]1C(=O)N(S(=O)(=O)O)[C@@H]1COC(=O)CNC(=O)c1cc(=O)c(O)cn1O)c1csc(N)n1)C(=O)O` (stereo in doubt), the Stability result in series [3] is listed as “Stable”. The MIC stood at 0.125 µg/mL (≈ 0.189 µM) in [1] and 0.5 µg/mL (≈ 0.756 µM) in [2]. Also, the MIC90 in [4] was 32 µg/mL (≈ 48.4 µM); in series [5] it was 2 µg/mL (≈ 3.02 µM); in series [6], 1 µg/mL (≈ 1.51 µM); in [8] it was > 64 µg/mL. Also, the values for the fraction unbound in [7] and in series [9] were 0.36 and 0.57, respectively. This compound came in with a clearance in [10] of 8.9 mL/min/kg. For the same compound, the CL free in [11] amounted to 24.7 mL/min/kg.
In the case of `CC(C)(O/N=C(\C(=O)N[C@@H]1C(=O)N(S(=O)(=O)O)[C@@H]1COC(=O)c1csc(-c2cc(=O)c(O)c[nH]2)n1)c1csc(N)n1)C(=O)O` (stereo in doubt), the values for the MIC in series [1] and in series [2] were 0.5 µg/mL (≈ 0.744 µM) and 1 µg/mL (≈ 1.49 µM), respectively.

By MIC is commonly meant the least concentration at which growth counts as inhibited. Read a high MIC as a need for much substance. A word on the MIC90: it is an inhibitory concentration at the 90% level, which refers to growth in some studies and to a panel of isolates in others. Lower therefore signals greater potency. As a reminder, the fraction unbound is the share of the substance not bound to proteins or other matrix. Low readings indicate extensive binding, high ones weak binding. For orientation: clearance means the rate of elimination divided by the concentration. A lower clearance goes with inefficient removal. For orientation: ED50 means the dose that gives a 50% effect, or the effect in half of the subjects.
